# Species on record: Mus musculus
# Test: Inhibition of follicle growth (ovulation) in mouse at 10 uM concentration; call rule not given here
# Type: functional
# Outline: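 Ex vivo culture of immature mouse follicles in the presence of FSH, with or without test compound at 10 µM. Follicle growth is compared with FSH-only follicles, and ovulation is scored as % ovulated follicles.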
row,Structure (SMILES),Inhibition [%]
1,CC(=O)N1c2ccc(NC(=O)c3ccc(-c4ccccc4)cc3)cc2C(C)(c2ccccc2)CC1(C)C (stereo in doubt; 10),78

# Target: T1, Follicle-stimulating hormone receptor (Homo sapiens, UniProt P23945)
# T1 sequence (P23945 whole entry): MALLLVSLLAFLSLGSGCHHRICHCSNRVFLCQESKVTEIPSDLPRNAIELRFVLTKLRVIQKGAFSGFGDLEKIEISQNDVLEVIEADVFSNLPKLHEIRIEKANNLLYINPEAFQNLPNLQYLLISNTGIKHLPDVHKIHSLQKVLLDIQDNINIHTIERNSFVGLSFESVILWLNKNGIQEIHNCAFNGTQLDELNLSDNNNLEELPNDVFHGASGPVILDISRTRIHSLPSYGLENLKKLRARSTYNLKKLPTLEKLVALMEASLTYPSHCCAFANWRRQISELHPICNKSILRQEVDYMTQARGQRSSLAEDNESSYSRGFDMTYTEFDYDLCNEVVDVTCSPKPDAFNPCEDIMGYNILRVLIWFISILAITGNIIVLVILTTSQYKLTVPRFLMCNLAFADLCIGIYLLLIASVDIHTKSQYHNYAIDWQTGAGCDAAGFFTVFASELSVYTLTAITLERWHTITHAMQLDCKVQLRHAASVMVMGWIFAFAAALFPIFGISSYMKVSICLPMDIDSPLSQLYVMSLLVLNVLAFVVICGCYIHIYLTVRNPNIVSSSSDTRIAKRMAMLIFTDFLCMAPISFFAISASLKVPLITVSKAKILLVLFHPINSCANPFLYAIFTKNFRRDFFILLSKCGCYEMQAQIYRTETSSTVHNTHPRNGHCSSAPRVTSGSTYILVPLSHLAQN
# Test: In vitro inhibition of maximum response evoked by cAMP on CHO-K1 cells expressing human Follicle stimulating hormone receptor
# Type: functional, cell-based
# Outline: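 CHO cells stably expressing human FSH receptor, run in antagonist mode. The natural ligand FSH stimulates the receptor and the test compound is added. FSH-induced cAMP production is measured as the functional read-out in place of luciferase, and an IC50 is derived.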
row,Structure (SMILES),IC50 [nM]
1,CC(=O)N1c2ccc(NC(=O)c3ccc(-c4ccccc4)cc3)cc2C(C)(c2ccccc2)CC1(C)C (stereo in doubt; 10),10

# Target: T2, Follicle-stimulating hormone receptor (Rattus norvegicus, UniProt P20395)
# T2 sequence (P20395 whole entry): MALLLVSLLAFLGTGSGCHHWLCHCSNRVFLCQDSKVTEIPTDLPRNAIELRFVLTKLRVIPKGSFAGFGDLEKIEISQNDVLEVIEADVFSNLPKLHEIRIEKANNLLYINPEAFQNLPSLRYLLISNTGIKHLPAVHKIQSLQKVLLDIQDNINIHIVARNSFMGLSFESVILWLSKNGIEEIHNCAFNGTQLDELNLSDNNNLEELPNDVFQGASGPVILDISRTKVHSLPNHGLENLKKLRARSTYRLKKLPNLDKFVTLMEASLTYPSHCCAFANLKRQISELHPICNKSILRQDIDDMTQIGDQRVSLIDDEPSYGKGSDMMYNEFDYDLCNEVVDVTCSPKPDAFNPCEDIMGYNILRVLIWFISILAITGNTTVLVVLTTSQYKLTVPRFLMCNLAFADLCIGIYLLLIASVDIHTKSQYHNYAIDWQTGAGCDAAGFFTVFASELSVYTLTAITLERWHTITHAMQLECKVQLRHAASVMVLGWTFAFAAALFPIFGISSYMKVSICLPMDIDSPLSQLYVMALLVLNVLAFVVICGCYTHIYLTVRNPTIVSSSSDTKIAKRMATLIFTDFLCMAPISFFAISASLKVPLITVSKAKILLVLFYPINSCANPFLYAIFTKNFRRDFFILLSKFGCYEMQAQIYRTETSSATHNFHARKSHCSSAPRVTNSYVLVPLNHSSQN
# Test: In vitro inhibition against maximum response evoked by cAMP in rat GFSHR-17 granulosa cell line
# Type: functional
# Outline: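 Granulosa cell line GFSHR-17, stably expressing rat FSH receptor, incubated with FSH plus test compound; read-out is inhibition of FSH-induced cAMP production, reported as IC50.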
row,Structure (SMILES),IC50 [nM]
1,CC(=O)N1c2ccc(NC(=O)c3ccc(-c4ccccc4)cc3)cc2C(C)(c2ccccc2)CC1(C)C (stereo in doubt; 10),540

# Target: T1, Follicle-stimulating hormone receptor
# Test: Effective concentration for maximum response on CHO-K1 cells expressing human Follicle stimulating hormone receptor
# Type: functional, cell-based
row,Structure (SMILES),EC50 [µM]
1,CC(=O)N1c2ccc(N)cc2C(C)(c2ccccc2)CC1(C)C (stereo not given),4.4

# Target: T3, Follicle-stimulating hormone receptor (Homo sapiens) (UniProt P23945)
# T3 sequence (whole entry): T1 sequence (P23945 whole entry)
# Test: In vitro inhibition of maximum response on CHO-K1 cells expressing human Follicle stimulating hormone receptor at 1E-5M
# Type: functional, cell-based
row,Structure (SMILES),inhibition [%]
1,CC(=O)N1c2ccc(C(=O)Nc3ccc(-c4ccccc4)cc3)cc2C(C)(c2ccccc2)CC1(C)C (stereo not given),44
2,CC(=O)N1c2ccc(C(=O)NCc3cccs3)cc2C(C)(c2ccccc2)CC1(C)C (stereo not given),25
3,CC(=O)N1c2ccc(OCCc3ccccc3)cc2C(C)(c2ccccc2)CC1(C)C (stereo not given),80
4,CC(=O)N1c2ccc(NC(=O)c3ccc(-c4ccc(C(C)(C)C)cc4)cc3)cc2C(C)(c2ccccc2)CC1(C)C (stereo not given),74

# Target: T1, Follicle-stimulating hormone receptor
# Test: In vitro inhibition of maximum response on CHO-K1 cells expressing human Follicle stimulating hormone receptor
# Type: functional, cell-based
# Outline: (§1)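 Antagonist-mode assay in CHO cells expressing human FSH receptor with a luciferase reporter: cells are stimulated with FSH and test compound is added. IC50 values come from duplicate measurements and represent at least two independent experiments; the SD of pIC50 is typically below 0.2. Compounds are scored "n.a." (not active) where no antagonism is seen.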
row,Structure (SMILES),IC50 [nM]
1,CCCc1ccc(C(=O)Nc2ccc3c(c2)C(C)(c2ccccc2)CC(C)(C)N3C(C)=O)cc1 (stereo not given),5
2,CC(=O)N1c2ccc(NC(=O)c3ccco3)cc2C(C)(c2ccccc2)CC1(C)C (stereo not given),27
3,CC(=O)N1c2ccc(NC(=O)c3ccccc3-c3ccccc3)cc2C(C)(c2ccccc2)CC1(C)C (stereo not given),25
4,CC(=O)N1c2ccc(OCc3ccc(-c4ccccc4)cc3)cc2C(C)(c2ccccc2)CC1(C)C (stereo not given),166
5,CC(=O)N1c2ccc(NCc3ccc(C(C)(C)C)cc3)cc2C(C)(c2ccccc2)CC1(C)C (stereo not given),930
6,CC(=O)N1c2ccc(NC(=O)c3ccc(-c4ccccc4)cc3)cc2C(C)(c2ccccc2)CC1(C)C (stereo in doubt; 10),28
7,CC(=O)N1c2ccc(NS(=O)(=O)Cc3ccccc3)cc2C(C)(c2ccccc2)CC1(C)C (stereo not given),2800
8,CC(=O)N1c2ccc(NC(=O)c3ccc(C(F)(F)F)cc3)cc2C(C)(c2ccccc2)CC1(C)C (stereo not given),7
9,CC(=O)N1c2ccc(NC(=O)c3ccc(-c4ccccc4)cc3)cc2C(C)(c2ccc(O)cc2)CC1(C)C (stereo not given),240
10,CC(=O)N1c2ccc(NC(=O)c3cccc(-c4ccccc4)c3)cc2C(C)(c2ccccc2)CC1(C)C (stereo not given),9
11,CC(=O)N1c2ccc(NC(=O)Nc3ccccc3)cc2C(C)(c2ccccc2)CC1(C)C (stereo not given),580
12,CC(=O)N1c2ccc(NC(=O)COC(C)(C)C)cc2C(C)(c2ccccc2)CC1(C)C (stereo not given),76
13,CC(=O)N1c2ccc(NC(=O)c3ccc(-c4ccccc4)cc3)cc2C(C)(c2ccc(C)cc2)CC1(C)C (stereo not given),50
14,COc1ccccc1C1(C)CC(C)(C)N(C(C)=O)c2ccc(NC(=O)c3ccc(-c4ccccc4)cc3)cc21 (stereo not given),170
15,"CC(=O)N1c2ccc(NC(=O)c3ccc(-c4ccccc4)cc3)cc2C(C)(c2ccccc2)CC1(C)C (single isomer, unassigned; isomer II)",4
16,CC(=O)N1c2ccc(OC(=O)c3ccc(-c4ccccc4)cc3)cc2C(C)(c2ccccc2)CC1(C)C (stereo not given),54
17,COc1ccc(CCNC(=O)c2ccc3c(c2)C(C)(c2ccccc2)CC(C)(C)N3C(C)=O)cc1 (stereo not given),1880
18,COc1cc(NC(=O)c2ccc(-c3ccccc3)cc2)cc2c1N(C(C)=O)C(C)(C)CC2(C)c1ccccc1 (stereo not given),30
19,CC(=O)N1c2ccc(NC(=O)c3ccc(Cl)cc3)cc2C(C)(c2ccccc2)CC1(C)C (stereo not given),31
20,CC(=O)N1c2cc(C)c(NC(=O)c3ccc(-c4ccccc4)cc3)cc2C(C)(c2ccccc2)CC1(C)C (stereo not given),5

# Target: T1, Follicle-stimulating hormone receptor
# Test: In vitro inhibition of maximum response on CHO-K1 cells expressing human Follicle stimulating hormone receptor; Not active
# Type: functional, cell-based
# Outline: as §1
row,Structure (SMILES),IC50
1,"CC(=O)N1c2ccc(NC(=O)c3ccc(-c4ccccc4)cc3)cc2C(C)(c2ccccc2)CC1(C)C (single isomer, unassigned; isomer I)",Not Active
2,CC(=O)N1c2ccc(CNc3ccc(-c4ccccc4)cc3)cc2C(C)(c2ccccc2)CC1(C)C (stereo not given),Not Active
